Assay outcomes from PubChem.
T cruzi growth-1 = T. cruzi proliferation inhibition; hit rate 5.9% among 77,000; T. cruzi beta-gal in NIH3T3, GalScreen luminescence, 90 h; inhibition, % at 8.34 µM;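 active means mean inhibition above about 93%, with at least 55% of replicates each passing it, limit read from the data, passing the limit was not always enough; inconclusive means only one of those two conditions holds; inactive means neither condition holds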
Pf Dd2 growth = P. falciparum Dd2 growth inhibition; SYBR Green, 72 h; stronger effect = lower value; activity change, % at 10 µM; hit rate 2.3% among 94,000; in the data active means activity change below about -80%; inconclusive means no clear call, values can overlap the other calls
IDH1 R132H inh = inhibitors of human IDH1 R132H. AID 624101. IDH1 R132H reductase, diaphorase/resazurin fluorescence, 60 min. hit rate 0.18% among 70,000. inhibition, % at 10 µM. O75874; in the data active means inhibition above about 34%; inconclusive means no clear call, values can overlap the other calls; inactive means below about 11%;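 further: 0% = DMSO and 100% = no enzyme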
Target sequence (O75874 whole entry R132H): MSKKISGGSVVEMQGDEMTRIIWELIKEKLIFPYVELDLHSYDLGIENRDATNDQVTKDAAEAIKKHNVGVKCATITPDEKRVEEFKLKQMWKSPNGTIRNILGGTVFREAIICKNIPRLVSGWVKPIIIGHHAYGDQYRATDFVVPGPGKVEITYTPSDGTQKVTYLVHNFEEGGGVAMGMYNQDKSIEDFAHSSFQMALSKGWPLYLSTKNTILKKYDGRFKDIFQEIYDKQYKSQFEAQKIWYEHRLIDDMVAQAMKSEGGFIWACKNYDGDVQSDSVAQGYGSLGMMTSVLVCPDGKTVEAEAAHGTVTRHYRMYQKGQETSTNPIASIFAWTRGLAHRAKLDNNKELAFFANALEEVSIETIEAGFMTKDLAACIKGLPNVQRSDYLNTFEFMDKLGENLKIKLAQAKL
KDM4C inh = inhibitors of human demethylase GASC-1 KDM4C; Q9H3R0; GST-KDM4C 2-372, H3K9me3 peptide, LANCE TR-FRET; inhibition, % at 12.5 µM; hit rate 0.15% among 96,000; AID 720574;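 active means mean replicate inhibition above about 25%, with at least 55% of replicates also reaching it, limit read from the data, passing the limit was not always enough; inconclusive means only one of those two conditions met; inactive means neither condition met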
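Test system – GST-tagged GASC-1 (JMJD2C) catalytic fragment, aa 2-372 · Medium – HEPES buffer, pH 7.5, plus ascorbate · Reagent – H3K9me3 peptide with Fe(II)/2OG · Compound – one test concentration per compound · Timing – 30 min reaction, 60 min detection, RT · Technique – TR-FRET with Eu antibody and ULight streptavidin, EDTA stop · Read-out basis – inhibition from TR-FRET ratio decrease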
T cruzi growth-2 = blocks T. cruzi growth in NIH3T3 host cells. T. cruzi beta-gal in NIH3T3, GalScreen luminescence, 90 h. inhibition, % at 8.35 µM. shares compounds with T cruzi growth-1. hit rate 72% among 5,600. AID 651739;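 active means mean replicate inhibition above about 95% and at least 55% of replicates individually reaching it, limit read from the data; inconclusive means only one of the two criteria is met; inactive means neither criterion is met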
T cruzi growth-3 = inhibitors of T. cruzi proliferation | T. cruzi beta-gal in NIH3T3, GalScreen luminescence, 90 h | shares compounds with T cruzi growth-1 | inhibition, % at 2.09 µM | hit rate 21% among 5,600;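 active means mean inhibition above about 95%, with at least 55% of replicates also reaching it, limit read from the data; inconclusive means meets just one of the two conditions; inactive means meets neither condition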;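 further: plate controls were neutral control median for no effect and positive control median for full effect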
3T3 cytotox = cytotoxicity in mouse NIH/3T3 fibroblasts. shares compounds with T cruzi growth-1. NIH/3T3 viability, CellTiter-Glo ATP luminescence, 90 h. cytotoxicity (signal decrease), % at 8.35 µM. hit rate 14% among 5,600. AID 651742;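 active means mean signal decrease across replicates above about 35% based on untreated-well scatter, with enough replicates individually passing, limit read from the data; inconclusive means no rule stated though some were filed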;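 further: 0% = median of neutral control wells and 100% = median of positive control wells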
NIH3T3 tox 2 = NIH/3T3 (mouse) viability loss; shares compounds with T cruzi growth-1; NIH/3T3 viability, CellTiter-Glo ATP luminescence, 90 h; inhibition, % at 24.9 µM; hit rate 56% among 5,600; AID 651744;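 active means mean loss of cell viability signal at or above a set limit, and enough replicates individually reaching it; inconclusive means meets only the mean limit or only the replicate share; inactive means meets neither condition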;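 further: 0% = median of neutral control wells and 100% = median of positive control wells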
* = called active by the depositor; ? = inconclusive; . = no result given. Sampled rows, rich in hits. Any-hit rate of the full collection: about 5.8%.

SMILES	T cruzi growth-1	Pf Dd2 growth	IDH1 R132H inh	KDM4C inh	T cruzi growth-2	T cruzi growth-3	3T3 cytotox	NIH3T3 tox 2
C[C@@H]1CN([C@@H](C)CO)C(=O)c2cc(NC(=O)Cc3ccccc3)ccc2O[C@H]1CN(C)CC1CCCCC1	?	-7	.	1	65	6	-16	2
OC[C@H]1[C@@H](c2ccc(-c3ccc(F)cc3)cc2)[C@H]2CN(CCC(F)(F)F)CCCCN21	102*	-50	.	-2	103*	81	57*	105*
COC(=O)C[C@H]1CC[C@H]2[C@H](COc3ccc(NC(=O)Nc4cccc(Cl)c4)cc3C(=O)N2C)O1	101*	-3	.	-1	103*	?	?	46*
Cc1ccc(S(=O)(=O)NC[C@H]2CC[C@@H]3[C@@H](CN3C(=O)CN(C)C)O2)cc1	.	2	.	.	.	.	.	.
N#C[C@@H]1[C@H](c2ccccc2-c2ccccc2F)[C@H](CO)N1C(=O)C1CC1	.	-74	.	0	.	.	.	.
COCC#Cc1cnc2c(c1)C(=O)N([C@H](C)CO)C[C@@H](C)[C@H](CN(C)C(=O)C1CC1)O2	97*	12	.	0	-14	-8	22	12
Cc1noc(C)c1S(=O)(=O)N(C)C[C@@H]1OCCCC[C@@H](C)Oc2ccc(NC(=O)Nc3cccc4ccccc34)cc2C(=O)N([C@H](C)CO)C[C@H]1C	109*	-82*	1	-9	110*	100*	-7	?
CCC(=O)N1CC[C@@H]2[C@H]1c1cc(-c3ccc(C(=O)N(C)C)cc3)ccc1N[C@@H]2CO	105*	-4	.	1	?	53	0	14
O=C(Nc1cc(F)ccc1F)N1CCCCN2[C@H](C1)[C@H](c1ccc(-c3ccncc3)cc1)[C@@H]2CO	85	0	.	0	.	.	.	.
COc1cccc(-c2ccc3c(c2)[C@H]2[C@H](CCN2C(=O)C2CCOCC2)[C@@H](CO)N3)c1	116*	0	.	-1	105*	73	-5	-1
C[C@@H]1CCCCO[C@@H](CN(C)Cc2ccc(C(F)(F)F)cc2)[C@H](C)CN([C@H](C)CO)C(=O)c2cc(NS(=O)(=O)c3cccs3)ccc2O1	114*	-65	1	-1	98*	114*	-10	104*
C[C@@H]1CN([C@@H](C)CO)S(=O)(=O)c2ccc(C3=CCCCC3)cc2O[C@@H]1CN(C)C(=O)c1ccc(F)cc1	114*	0	-3	-1	107*	94	23	98*
C=CCN1C(=O)[C@]2(O[C@H](CCO)[C@@H]([Si](C)(C)c3ccc(OC)cc3)[C@@H]2C)c2cc(NC(=O)[C@H](C)O)ccc21	.	.	0	.	.	.	.	.
CC(C)NC(=O)N1CCCCN2[C@@H](CO)[C@H](c3ccc(C#Cc4ccccc4F)cc3)[C@@H]2C1	113*	-16	.	-3	96*	79	51*	104*
COCC(=O)Nc1ccc2c(c1)C(=O)N(C)[C@H]1CC[C@H](CC(=O)Nc3ccccc3OC)O[C@@H]1CO2	112*	-17	.	.	?	-4	10	11
C[C@H](CO)N1C[C@H](C)[C@@H](CN(C)S(=O)(=O)c2cccs2)Oc2ccc(NC(=O)C3CC3)cc2CC1=O	21	-8	-5	1	.	.	.	.
CO[C@@H]1CN(C)C(=O)c2cc(NC(=O)C3CC3)ccc2OC[C@H](C)N(C(=O)C2CCOCC2)C[C@H]1C	2	20	0	0	.	.	.	.
C[C@@H]1CN([C@H](C)CO)S(=O)(=O)c2ccc(C#Cc3ccccn3)cc2O[C@@H]1CN(C)Cc1ccc(F)cc1	116*	-24	0	-5	105*	64	11	24*
C[C@H](CO)N1C[C@H](C)[C@@H](CN(C)Cc2ccc(-c3ccccc3)cc2)Oc2ccc(NC(=O)C3CC3)cc2CC1=O	105*	-19	1	-2	106*	77	10	105*
CO[C@H](CN(C)C(=O)Nc1ccc(Cl)cc1)[C@@H](C)CN(Cc1ccccc1Cl)[C@H](C)CO	102*	-44	0	3	106*	78	23	77*
CNC[C@@H]1Oc2ccc(N)cc2CC(=O)N([C@H](C)CO)C[C@H]1C	.	70	.	1	.	.	.	.
COCC#Cc1ccc([C@H]2[C@H](CO)N3CCCCN(S(=O)(=O)c4ccc(OC)cc4)C[C@@H]23)cc1	?	-57	.	-1	100*	40	-1	11
COc1cccc(NC(=O)N2C[C@@H](O)COC[C@H]3O[C@H](CC(=O)NCc4ccccc4F)CC[C@@H]32)c1	.	7	.	0	.	.	.	.
CCCC#Cc1ccc([C@@H]2[C@@H](CO)N3CCCCN(S(=O)(=O)CC)C[C@@H]23)cc1	102*	14	.	-2	50	10	30	35*
COc1ccccc1NC(=O)N1CCCCN2[C@H](C1)[C@H](c1ccc(C#CC3CC3)cc1)[C@@H]2CO	100*	-80	.	.	105*	56	21	30*
SMILES	T cruzi growth-1	Pf Dd2 growth	IDH1 R132H inh	KDM4C inh	T cruzi growth-2	T cruzi growth-3	3T3 cytotox	NIH3T3 tox 2
COc1ccc(NC(=O)N(C)C[C@H]2Oc3cc(-c4ccc(C)cc4)ccc3S(=O)(=O)N([C@H](C)CO)C[C@@H]2C)cc1	114*	-80	-2	-3	95	26	29	27
C[C@H]1CN([C@@H](C)CO)C(=O)c2cc(NC(=O)C3CC3)ccc2O[C@H]1CN(C)Cc1ccc(C(=O)Nc2ccccc2N)cc1	.	-53	0	-1	.	.	.	.
C[C@H](CO)N1C[C@H](C)[C@@H](CN(C)Cc2ccccc2C(=O)O)Oc2ncc(C#CC3CC3)cc2C1=O	9	-9	1	1	.	.	.	.
COc1cc(C=O)cc2c1[nH]c1ccccc12	.	.	0	.	.	.	.	.
COc1ccc(C#Cc2ccc([C@H]3[C@H]4CN(C(=O)c5ccncc5)CCCCN4[C@H]3CO)cc2)cc1	105*	3	.	0	64	-18	50*	54*
CCCNC(=O)N1[C@H](CN(C)C(C)=O)[C@@H](c2ccc(C3=CCCC3)cc2)[C@@H]1CO	?	4	.	3	-9	-21	-2	2
CCN1[C@H](C(=O)NCc2ccc(F)cc2)[C@@H](CO)[C@@H]2Cn3c(ccc(-c4ccccc4OC)c3=O)[C@@H]21	104*	.	.	1	69	18	17	3
N#C[C@@H]1N[C@H](CO)[C@H]1c1ccc(C2=CCCC2)cc1	101*	23	.	0	89	-1	-26	-1
C[C@@H]1CCCCO[C@@H](CN(C)C(=O)CCC(F)(F)F)[C@H](C)CN([C@@H](C)CO)C(=O)c2cc(N(C)C)ccc2O1	?	-3	-4	6	50	64	-29	-18
COc1ccccc1S(=O)(=O)N(C)C[C@H]1Oc2cc(Br)ccc2S(=O)(=O)N([C@@H](C)CO)C[C@H]1C	.	5	.	1	.	.	.	.
